Reference: ChEMBL document CHEMBL1156780, “6-(Het)aryl-7-deazapurine ribonucleosides as novel potent cytostatic agents” (J Med Chem, 2010)

Experiments:
[1] = test system: CCRF-CEM; assay: Cytotoxicity against human CCRF-CEM cells after 3 days by XTT assay; format: functional, cell-based; conditions: 72 h
Outline: (§1)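 Cell viability of CCRF-CEM, HL60 and HeLa cells measured by XTT assay after 72 h incubation with compounds. IC₅₀ taken as mean of 2–4 independent experiments.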

[2] = test system: DU-145; assay: Cytostatic activity against human DU145 cells after 5 days by SRB assay; format: functional; conditions: DU-145, 120 h
Outline: (§2)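 Cells seeded in RPMI (colon, breast, lung lines), MEM (Du145) or F12K (PC3) with 10% FBS, 37 °C overnight. Day-zero plates fixed with cold 10% TCA. Compounds added as 5-fold serial dilutions for 5 days. Fixed, stained with 0.057% SRB in 1% acetic acid, dye solubilized in 10 mM Tris pH 10.5, A500 read. Growth % corrected for day-0 OD; GIC₅₀ from sigmoidal fit.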

[3] = test system: A549; assay: Cytostatic activity against human A549 cells after 5 days by SRB assay; format: functional; conditions: A549, 120 h; outline: as §2
[4] = test system: HCT-116; assay: Cytostatic activity against human HCT116 cells after 5 days by SRB assay; format: functional; conditions: HCT-116, 120 h; outline: as §2
[5] = test system: HL-60; assay: Cytotoxicity against human HL60 cells after 3 days by XTT assay; format: functional, cell-based; conditions: HL-60, 72 h; outline: as §1
[6] = Cytotoxicity against human HeLaS3 cells after 3 days by XTT assay; format: functional, cell-based; conditions: HeLa S3, 72 h
[7] = Cytostatic activity against human Hs578 cells after 5 days by SRB assay; format: functional; conditions: Hs578, 120 h; outline: as §2
[8] = test system: NCI-H23; assay: Cytotoxicity against human NCI-H23 cells after 5 days by SRB assay; format: functional; conditions: NCI-H23, 120 h; outline: as §2
[9] = test system: BT-549; assay: Cytotoxicity against human BT549 cells after 5 days by SRB assay; format: functional; conditions: BT-549, 120 h; outline: as §2
[10] = test system: PC-3; assay: Cytotoxicity against human PC3 cells after 5 days by SRB assay; format: functional; conditions: PC-3, 120 h; outline: as §2
[11] = test system: HCT-15; assay: Cytotoxicity against human HCT15 cells after 5 days by SRB assay; format: functional; conditions: HCT-15, 120 h; outline: as §2

GI50 [2] [nM] | GI50 [3] [nM] | GI50 [4] [nM] | SMILES | IC50 [1] [nM] | IC50 [5] [nM] | IC50 [6] [nM] | GI50 [7] [nM] | GI50 [8] [nM] | GI50 [9] [nM] | GI50 [10] [nM] | GI50 [11] [nM]
5 | 60 | 18 | OC[C@H]1O[C@@H](n2cc(F)c3c(-c4ccoc4)ncnc32)[C@H](O)[C@@H]1O | 1000 | 2000 | 170 | 180 |  |  |  | 
94 | 2600 | 3700 | OC[C@H]1O[C@@H](n2ccc3c(-c4c[nH]cn4)ncnc32)[C@H](O)[C@@H]1O | 710 |  | 3300 | 1900 |  |  |  | 
410 | 3300 | 7300 | OC[C@H]1O[C@@H](n2ccc3c(-c4ccn[nH]4)ncnc32)[C@H](O)[C@@H]1O | 910 | 10100 | 1100 | 3900 |  |  |  | 
1100 | > 10000 | > 10000 | OC[C@H]1O[C@@H](n2ccc3c(-c4ccccc4)ncnc32)[C@H](O)[C@@H]1O | 4000 |  | > 40000 | > 10000 |  |  |  | 
890 | > 10000 | > 10000 | OC[C@H]1O[C@@H](n2cc(F)c3c(-c4c[nH]cn4)ncnc32)[C@H](O)[C@@H]1O | 1800 |  | 12200 | 2100 |  |  |  | 
> 10000 | > 10000 | > 10000 | OC[C@H]1O[C@@H](n2ccc3c(Cc4ccccc4)ncnc32)[C@H](O)[C@@H]1O | 3800 | > 10000 | > 7500 | > 10000 |  |  |  | 
32 | 630 | 220 | OC[C@H]1O[C@@H](n2ccc3c(-c4ccsc4)ncnc32)[C@H](O)[C@@H]1O | 4000 | > 40000 |  | 710 |  |  |  | 
630 | > 10000 | > 10000 | OC[C@H]1O[C@@H](n2ccc3c(-c4ccc[nH]4)ncnc32)[C@H](O)[C@@H]1O | 10000 |  |  | 1300 |  |  |  | 
66 | 380 | 140 | OC[C@H]1O[C@@H](n2cc(F)c3c(-c4ccsc4)ncnc32)[C@H](O)[C@@H]1O | 560 | 4900 | 210 | 810 |  |  |  | 
75 | 6200 | 5700 | OC[C@H]1O[C@@H](n2ccc3c(-c4cn[nH]c4)ncnc32)[C@H](O)[C@@H]1O | 1000 |  | 4100 | 3100 |  |  |  | 
5 | 110 | 39 | OC[C@H]1O[C@@H](n2cc(F)c3c(-c4ccco4)ncnc32)[C@H](O)[C@@H]1O | 1400 | 1200 | 8000 | 180 | 4300 | 110 | 75 | 57
18 | 380 | 100 | OC[C@H]1O[C@@H](n2cc(Cl)c3c(-c4ccsc4)ncnc32)[C@H](O)[C@@H]1O | 1000 | 1600 | 340 | 110 |  |  |  | 
390 | 4900 | > 10000 | OC[C@H]1O[C@@H](n2ccc3c(-c4ccccn4)ncnc32)[C@H](O)[C@@H]1O | 1500 | > 40000 |  | > 10000 |  |  |  | 
19 | 410 | 480 | OC[C@H]1O[C@@H](n2ccc3c(-c4nccs4)ncnc32)[C@H](O)[C@@H]1O | 390 | 1200 | 130 | 290 |  |  |  | 
30 | 360 | 500 | OC[C@H]1O[C@@H](n2ccc3c(-c4cc[nH]c4)ncnc32)[C@H](O)[C@@H]1O | 280 | 1200 | 260 | 440 |  |  |  | 
 |  |  | Nc1nc(Cl)nc2c1ncn2[C@@H]1O[C@H](CO)[C@@H](O)[C@@H]1F [CLOFARABINE] |  |  |  |  | 40 | 65 | 63 | 180
24 | 900 | 1300 | OC[C@H]1O[C@@H](n2cc(F)c3c(-c4nccs4)ncnc32)[C@H](O)[C@@H]1O | 550 | 1000 | 3100 | 570 |  |  |  | 
9 | 190 | 450 | OC[C@H]1O[C@@H](n2cc(F)c3c(-c4ccc[nH]4)ncnc32)[C@H](O)[C@@H]1O | 410 | 3300 | 230 | 310 |  |  |  | 
13 | 380 | 270 | OC[C@H]1O[C@@H](n2cc(Cl)c3c(-c4cccs4)ncnc32)[C@H](O)[C@@H]1O | 2700 | 5500 | 28200 | 1600 |  |  |  | 
10 | 130 | 250 | OC[C@H]1O[C@@H](n2cc(F)c3c(-c4cc[nH]c4)ncnc32)[C@H](O)[C@@H]1O | 930 | 1900 | 8900 | 360 |  |  |  | 
30 | 250 | 450 | OCc1ncnc2c1ccn2[C@@H]1O[C@H](CO)[C@@H](O)[C@H]1O | 450 | 2200 | 350 | 53 |  |  |  | 
> 10000 | > 10000 | > 10000 | OC[C@H]1O[C@@H](n2ccc3c(-c4cccnc4)ncnc32)[C@H](O)[C@@H]1O | > 10000 | > 10000 | > 10000 | > 10000 |  |  |  | 
1300 | > 10000 | > 10000 | COc1ccc(-c2ncnc3c2ccn3[C@@H]2O[C@H](CO)[C@@H](O)[C@H]2O)cc1 | 10900 | > 10000 | > 10000 | > 10000 |  |  |  | 
580 | > 10000 | > 10000 | OC[C@H]1O[C@@H](n2cc(F)c3c(-c4ccccc4)ncnc32)[C@H](O)[C@@H]1O | 3100 | > 40000 | 2600 | > 10000 |  |  |  | 
1200 | 4400 | 2600 | CCc1ncnc2c1ccn2[C@@H]1O[C@H](CO)[C@@H](O)[C@H]1O | 1250 | 5600 | 3600 | 4700 |  |  |  | 
54 | 1100 | 2000 | OC[C@H]1O[C@@H](n2cc(Cl)c3c(-c4ccoc4)ncnc32)[C@H](O)[C@@H]1O | 1100 | 2500 | 2700 | 1600 |  |  |  | 
140 | 2500 | 1400 | OC[C@H]1O[C@@H](n2cc(Cl)c3c(-c4ccccc4)ncnc32)[C@H](O)[C@@H]1O | 910 | 1200 | 420 | > 10000 |  |  |  | 
730 | > 10000 | > 10000 | OC[C@H]1O[C@@H](n2ccc3c(-c4ccc(F)cc4)ncnc32)[C@H](O)[C@@H]1O | 23200 | 52700 | 2900 | 2500 |  |  |  | 

SMILES | GI50 [2] [nM] | GI50 [3] [nM] | GI50 [4] [nM] | IC50 [1] [nM] | IC50 [5] [nM] | IC50 [6] [nM] | GI50 [7] [nM] | GI50 [8] [nM] | GI50 [9] [nM] | GI50 [10] [nM] | GI50 [11] [nM]
OC[C@H]1O[C@@H](n2ccc3c(-c4ccc[se]4)ncnc32)[C@H](O)[C@@H]1O | 28 | 230 | 340 | 1500 | 2800 | 7400 | 290 |  |  |  | 
